Data on 55 molecules can be found in PubChem BioAssay AID2465 (Broad Institute, 2010).

Molecules are shown by their SMILES. The campaign covered roughly 24,000 compounds. Fewer than 10 were called active. Rule as the data show it: active = caspase activation above about 5.9%; inconclusive = no clear call, values can overlap the other calls; inactive = below about 2.2%. A selection follows.

A short description of the test: Bcl2-A1 antagonists releasing BIM, apoptosis – cell-based, luminescence, HTS, two replicates, primary screen (AID 2465). Conditions: MEF A1-2A-BIM cells, caspase-Glo luminescence, 3 h; active compounds read high; percent of clofoctol response, DMSO zero; concentration not given here. Put shortly: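 Material: mouse embryonic fibroblasts co-expressing A1 and BIM (A1-2A-BIM), primed for A1 dependence / Quantity: 2500 cells/well / Buffer or medium: RPMI-1640 growth medium with 10% FBS / Doses: 50 nL compound per well, pinned / Schedule: 3 h compound exposure at 37 °C / Signal: Caspase-Glo luminescence (DEVD substrate) / Measure: Caspase-3/7 activation, seen as rise in luminescence signal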
As for `C[C@H]1CN([C@@H](C)CO)C(=O)Cc2cc(NS(=O)(=O)c3ccccc3)ccc2O[C@H]1CN(C)Cc1ccc(C(=O)Nc2ccccc2N)cc1`, the caspase activation is 0.839% (inactive). `COc1ccc(CN(C)C[C@H]2OCCCC[C@H](C)Oc3ccc(NC(=O)NC4CCCCC4)cc3C(=O)N([C@@H](C)CO)C[C@@H]2C)cc1`: the caspase activation was 2.09% (inactive). The same measure for `CN(C)c1ccc(/C=N/NC(=O)c2cccc(C(=O)NO)c2)cc1`: -7.51% (inactive).

`C[C@@H]1CN([C@@H](C)CO)C(=O)c2cc(NC(=O)Nc3ccc4c(c3)OCO4)ccc2O[C@@H](C)CCCCO[C@@H]1CN(C)S(=O)(=O)c1cccs1`: the caspase activation is 0.598% (inactive). The same measure for `COc1ccc(CN(C)C[C@H]2OCCCC[C@H](C)Oc3ccc(NC(=O)c4ccccc4)cc3C(=O)N([C@@H](C)CO)C[C@@H]2C)cc1`: 2.67% (inactive); for `O=C(NO)c1cccc(C(=O)N/N=C/c2cc(Br)c(O)c(Br)c2)c1`: 0.169% (inactive); for `CC(C)NC(=O)N(C)C[C@H]1Oc2ccc(NC(=O)CCCCCC(=O)Nc3ccccc3N)cc2CC(=O)N([C@@H](C)CO)C[C@H]1C`: 0.899% (inactive). For `Cc1noc(C)c1S(=O)(=O)N(C)C[C@H]1OCc2cn(nn2)CCCC(=O)N([C@H](C)CO)C[C@H]1C`, the caspase activation is -0.756% (inactive). With `C[C@H]1CCCCO[C@@H](CN(C)C(=O)Nc2ccccc2)[C@@H](C)CN([C@@H](C)CO)C(=O)c2cc(NC(=O)Nc3ccc(F)cc3)ccc2O1`, the caspase activation was -0.917% (inactive). The same measure for `Cc1ccc(S(=O)(=O)Nc2ccc3c(c2)C(=O)N([C@H](C)CO)C[C@H](C)[C@@H](CN(C)Cc2ccccc2)OCCCC[C@H](C)O3)cc1`: -0.556% (inactive); for `C[C@H](CO)N1C[C@H](C)[C@@H](CN(C)Cc2ccc(C(=O)O)cc2)Oc2ccc(NS(=O)(=O)c3cn(C)cn3)cc2CC1=O`: -0.273% (inactive). As for `C[C@@H]1CCCCO[C@@H](CN(C)C(=O)Nc2cccc3ccccc23)[C@H](C)CN([C@H](C)CO)C(=O)c2cc(NS(C)(=O)=O)ccc2O1`, the caspase activation is -0.00967% (inactive). With `Cc1noc(C)c1NC(=O)Nc1ccc2c(c1)C(=O)N([C@H](C)CO)C[C@@H](C)[C@@H](CN(C)Cc1ccncc1)OCCCC[C@H](C)O2` the figure was -0.749% (inactive); with `C[C@@H]1CN([C@@H](C)CO)C(=O)c2cc(NC(=O)Cc3ccccc3)ccc2O[C@@H]1CN(C)CC1CCCCC1`, 0.64% (inactive); with `Cc1noc(C)c1NC(=O)Nc1ccc2c(c1)C(=O)N([C@@H](C)CO)C[C@@H](C)[C@H](CN(C)C(=O)NC(C)C)O2`, 0.213% (inactive). For the molecule `C[C@@H]1CN([C@H](C)CO)C(=O)c2cc(NC(=O)CCCCCC(=O)Nc3ccccc3N)ccc2O[C@H]1CN(C)Cc1ccncc1`, the caspase activation is 0.61% (inactive). On to `C[C@@H]1CCCCO[C@H](CN(C)CC2CC2)[C@@H](C)CN([C@H](C)CO)C(=O)c2cc(NC(=O)Nc3ccc(F)cc3)ccc2O1`, for which the caspase activation was -0.194% (inactive). With `COc1ccc(S(=O)(=O)N(C)C[C@@H]2Oc3c(NC(=O)NC(C)C)cccc3C(=O)N([C@@H](C)CO)C[C@@H]2C)cc1` the figure was -0.3% (inactive); with `O=C(CCCCC(=O)N/N=C/c1ccc(-n2ccnc2)cc1)NO`, 1.09% (inactive). For the molecule `C[C@H](CO)N1C[C@H](C)[C@H](CN(C)C(=O)c2ccccc2)OCCCC[C@H](C)Oc2ccc(N(C)C)cc2C1=O`, the caspase activation was -1.45% (inactive).

For `CC(C)NC(=O)Nc1ccc2c(c1)C(=O)N([C@H](C)CO)C[C@H](C)[C@@H](CN(C)S(=O)(=O)c1ccc(F)cc1)OCCCC[C@H](C)O2`, the caspase activation was 1.08% (inactive).

Regarding `COc1ccc(S(=O)(=O)N(C)C[C@@H]2OCCCC[C@@H](C)Oc3ccc(NC(=O)c4ccccc4)cc3C(=O)N([C@@H](C)CO)C[C@H]2C)cc1`, the caspase activation is 1.47% (inactive). For the molecule `C[C@@H]1CCCCO[C@H](CN(C)C(=O)Nc2ccc(C(F)(F)F)cc2)[C@@H](C)CN([C@@H](C)CO)C(=O)c2cc(NS(=O)(=O)c3cccs3)ccc2O1`, the caspase activation is -0.547% (inactive). The same measure for `CCOc1cccc(/C=N/NC(=O)CCCCCC(=O)Nc2ccccc2O)c1OCC`: -0.952% (inactive); for `C[C@@H]1CN([C@@H](C)CO)C(=O)c2cc(NC(=O)Nc3ccc(C(F)(F)F)cc3)ccc2O[C@@H](C)CCCCO[C@H]1CN(C)C(=O)CCCN(C)C`: 0.263% (inactive); for `Cc1noc(C)c1NC(=O)N(C)C[C@@H]1Oc2ccc(NS(=O)(=O)c3ccc(F)cc3)cc2CC(=O)N([C@@H](C)CO)C[C@H]1C`: -0.135% (inactive). The same measure for `COc1ccc(S(=O)(=O)Nc2ccc3c(c2)CC(=O)N([C@H](C)CO)C[C@H](C)[C@@H](CN(C)C(=O)NC(C)C)O3)cc1`: 0.0847% (inactive); for `C[C@H](CO)N1C[C@H](C)[C@@H](CN(C)S(C)(=O)=O)OCCCC[C@H](C)Oc2ccc(NC(=O)Nc3ccc(C(F)(F)F)cc3)cc2C1=O`: -0.463% (inactive); for `C[C@H]1CCCCO[C@H](CN(C)S(C)(=O)=O)[C@@H](C)CN([C@@H](C)CO)C(=O)c2cc(NC(=O)C3CCCCC3)ccc2O1`: -0.127% (inactive).

With `C[C@@H]1CN([C@@H](C)CO)C(=O)c2cc(NC(=O)NC3CCCCC3)ccc2O[C@@H](C)CCCCO[C@H]1CN(C)Cc1ccccc1`, the caspase activation was 1.95% (inactive). As to `C[C@@H]1CCCCO[C@@H](CN(C)C(=O)Nc2cccc3ccccc23)[C@H](C)CN([C@H](C)CO)C(=O)c2cc(NC(=O)NC3CCCCC3)ccc2O1`, the caspase activation was -0.528% (inactive). The same measure for `COc1ccc(NC(=O)N(C)C[C@H]2OCCCC[C@H](C)Oc3ccc(NC(=O)c4ccncc4)cc3C(=O)N([C@H](C)CO)C[C@@H]2C)cc1`: -1.84% (inactive).

For `COc1ccc(S(=O)(=O)Nc2cccc3c2O[C@@H](CN(C)C(=O)NC(C)C)[C@H](C)CN([C@@H](C)CO)C3=O)cc1`, the caspase activation is 0.104% (inactive). The same measure for `COc1ccc(CN(C)C[C@H]2Oc3ccc(NS(=O)(=O)c4c(C)noc4C)cc3CC(=O)N([C@H](C)CO)C[C@H]2C)cc1`: -1.02% (inactive); for `C[C@H]1CCCCO[C@H](CN(C)C(=O)Nc2ccccc2)[C@@H](C)CN([C@@H](C)CO)C(=O)c2cc(NC(=O)c3ccncc3)ccc2O1`: 0.525% (inactive). With `Cc1ccc(S(=O)(=O)Nc2ccc3c(c2)C(=O)N([C@@H](C)CO)C[C@H](C)[C@@H](CN(C)C(=O)Cc2ccccc2)OCCCC[C@H](C)O3)cc1` the figure was -0.949% (inactive). In the case of `C[C@@H]1CN([C@H](C)CO)C(=O)c2cccc(NC(=O)Nc3ccccc3)c2O[C@H]1CN(C)S(C)(=O)=O`, the caspase activation is -0.29% (inactive). The same measure for `Cc1ccccc1CN(C)C[C@H]1OCc2cn(nn2)CCCC(=O)N([C@@H](C)CO)C[C@H]1C`: -0.00464% (inactive); for `C[C@H](CO)N1C[C@H](C)[C@@H](CN(C)S(=O)(=O)c2cccs2)OCCCC[C@H](C)Oc2ccc(NS(=O)(=O)c3ccccc3)cc2C1=O`: 0.384% (inactive). With `C[C@@H]1CCCCO[C@H](CN(C)Cc2ccccc2)[C@H](C)CN([C@@H](C)CO)C(=O)c2cc(NC(=O)Nc3cccc4ccccc34)ccc2O1` the figure was -0.203% (inactive); with `O=C(CCCCCC(=O)Nc1ccccc1O)N/N=C/c1ccc(Br)o1`, 0.454% (inactive). With `C[C@H](CO)N1C[C@H](C)[C@H](CN(C)Cc2ccc(C(=O)O)cc2)OCc2cn(nn2)CCCC1=O` the figure was 0.235% (inactive); with `C[C@@H]1CN([C@@H](C)CO)C(=O)c2cc(NC(=O)Nc3ccccc3)ccc2O[C@@H]1CN(C)Cc1ccccc1`, -0.201% (inactive); with `CC(C)NC(=O)N(C)C[C@H]1OCCCC[C@H](C)Oc2ccc(NS(=O)(=O)c3cccs3)cc2C(=O)N([C@H](C)CO)C[C@@H]1C`, 1.03% (inactive). `COc1ccc(NC(=O)N(C)C[C@@H]2Oc3ccc(NS(=O)(=O)c4ccc(OC)cc4)cc3CC(=O)N([C@H](C)CO)C[C@H]2C)cc1`: the caspase activation is 0.4% (inactive). With `COc1ccc(S(=O)(=O)Nc2cccc3c2O[C@@H](CN(C)C(=O)Nc2cccc4ccccc24)[C@H](C)CN([C@@H](C)CO)C3=O)cc1` the figure was -1.43% (inactive).

For `C[C@H](O)[C@H](O)[C@@H](O)[C@@H](O)/C=N/NC(=O)CCCCCC(=O)Nc1ccccc1O`, the caspase activation is 0.323% (inactive). For the molecule `C[C@@H]1CN([C@@H](C)CO)C(=O)c2cc(NC(=O)Cc3ccccc3)ccc2O[C@@H](C)CCCCO[C@H]1CN(C)C(=O)Cc1ccccc1`, the caspase activation is 1.05% (inactive). Take `Cc1noc(C)c1S(=O)(=O)N(C)C[C@@H]1OCCCC[C@H](C)Oc2ccc(NC(=O)Nc3ccc4c(c3)OCO4)cc2C(=O)N([C@H](C)CO)C[C@@H]1C`: the caspase activation is -0.0337% (inactive). With `O=C(CCCCCCC(=O)Nc1ccccc1O)N/N=C/c1ccc(Oc2ccccc2)cc1` the figure was 0.474% (inactive); with `O=C(NO)c1ccc(C(=O)N/N=C/c2ccc(Br)cc2)cc1`, -0.637% (inactive). `CC(C)NC(=O)Nc1ccc2c(c1)C(=O)N([C@@H](C)CO)C[C@H](C)[C@H](CN(C)C(=O)NC1CCCCC1)OCCCC[C@@H](C)O2`: the caspase activation was 0.925% (inactive). The same measure for `C[C@@H]1CN([C@H](C)CO)C(=O)c2cc(NC(=O)c3ccncc3)ccc2O[C@@H](C)CCCCO[C@@H]1CN(C)CC1CC1`: -1.05% (inactive); for `C[C@H]1CCCCO[C@H](CN(C)CC2CC2)[C@@H](C)CN([C@@H](C)CO)C(=O)c2cc(NC(=O)CCC(F)(F)F)ccc2O1`: -0.204% (inactive). Turning to `C[C@@H]1CCCCO[C@@H](CN(C)S(=O)(=O)c2cccs2)[C@@H](C)CN([C@@H](C)CO)C(=O)c2cc(NS(=O)(=O)c3ccc(F)cc3)ccc2O1`, the caspase activation is 0.628% (inactive).
